In ChEMBL document CHEMBL2384906, “Biological activity, design, synthesis and structure activity relationship of some novel derivatives of curcumin containing sulfonamides” (Eur J Med Chem, 2013):
Converted amounts (≈) assume the structure as drawn. The source made the active and inactive calls. The calls are words filed in the database; no cut-off is given here.

Experiments:
Trichoderma viride [1] = experiment: Antifungal activity against Trichoderma viride MTCC 1107 after 48 hrs; type: functional; details: MTCC 1107, 48 h
Curvularia lunata [2] = experiment: Antifungal activity against Curvularia lunata MTCC 581 assessed as zone of inhibition at 40 uM after 48 hrs by disc diffusion method; type: functional; details: MTCC 581, 48 h, read-out: IZ
In short: (§1)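 Spores from 4-day potato dextrose agar cultures, suspended in sterile water at 1.5 × 10⁵ CFU/mL. 0.2 mL was spread on potato dextrose agar. 5 mm filter-paper discs soaked with test compound were laid on the lawn. Incubation was 48 h at 28 °C, then the inhibition zone was measured in mm. Fluconazole was the positive control and acetone the negative control.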

Salmonella typhi [3] = experiment: Antimicrobial activity against Salmonella typhi ATCC 23564 assessed as diameter of inhibition zone at 20 uM after 24 hrs by Kirby -Baur disc diffusion method; type: functional; details: Salmonella enterica subsp. enterica serovar Typhi
Escherichia coli [4] = experiment: Antimicrobial activity against Escherichia coli ATCC 35218 assessed as diameter of inhibition zone at 40 uM after 24 hrs by Kirby -Baur disc diffusion method; type: functional
In short: (§2)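 Kirby-Bauer disc diffusion was used. Acetone stocks (160 µM) were serially doubled down to 80, 40 and 20 µM. 4 µL of each went onto 5 mm sterile paper discs, which were dried 30 min at 50 °C. Inoculum was 1.5 × 10⁸ CFU/mL diluted to 3 × 10² CFU/mL, and 50 µL was spread on Mueller-Hinton agar. After 24 h at 37 °C the inhibition-zone diameter was measured. Ciprofloxacin served as positive control.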

Staphylococcus aureus [5] = experiment: Antimicrobial activity against Staphylococcus aureus ATCC 11632 after 24 hrs by broth micro serial dilution method; type: functional; details: ATCC 11632, 24 h
In short: (§3)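 This was broth microdilution in autoclaved Mueller-Hinton broth. 150 µL of compound per well was serially diluted […], and 50 µL of test organism was added. Plates were incubated 24 h at 37 °C and optical density was read.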

Aspergillus flavus [6] = experiment: Antifungal activity against Aspergillus flavus MTCC 1021 assessed as zone of inhibition at 80 uM after 48 hrs by disc diffusion method; type: functional; in short: as §1
Trichoderma viride [7] = experiment: Antifungal activity against Trichoderma viride MTCC 1107 assessed as zone of inhibition at 80 uM after 48 hrs by disc diffusion method; type: functional; details: MTCC 1107, 48 h, read-out: IZ; in short: as §1
Salmonella typhi [8] = experiment: Antimicrobial activity against Salmonella typhi ATCC 23564 assessed as diameter of inhibition zone at 40 uM after 24 hrs by Kirby -Baur disc diffusion method; type: functional, Salmonella enterica subsp. enterica serovar Typhi; details: Salmonella enterica, ATCC 23564, 24 h; read-out: DIZ
Salmonella typhi [9] = experiment: Antimicrobial activity against Salmonella typhi ATCC 23564 assessed as diameter of inhibition zone at 80 uM after 24 hrs by Kirby -Baur disc diffusion method; type: functional, Salmonella enterica subsp. enterica serovar Typhi; details: Salmonella enterica, ATCC 23564, 24 h; read-out: DIZ
Curvularia lunata [10] = experiment: Antifungal activity against Curvularia lunata MTCC 581 after 48 hrs; type: functional; details: MTCC 581, 48 h
Salmonella typhi [11] = experiment: Antimicrobial activity against Salmonella typhi ATCC 23564 after 24 hrs by broth micro serial dilution method; type: functional, Salmonella enterica subsp. enterica serovar Typhi; details: Salmonella enterica, ATCC 23564, 24 h
Escherichia coli [12] = experiment: Antimicrobial activity against Escherichia coli ATCC 35218 assessed as diameter of inhibition zone at 80 uM after 24 hrs by Kirby -Baur disc diffusion method; type: functional; details: ATCC 35218, 24 h, read-out: DIZ; in short: as §2
Curvularia lunata [13] = experiment: Antifungal activity against Curvularia lunata MTCC 581 assessed as zone of inhibition at 20 uM after 48 hrs by disc diffusion method; type: functional; in short: as §1
Pseudomonas aeruginosa [14] = experiment: Antimicrobial activity against Pseudomonas aeruginosa ATCC 15499 assessed as diameter of inhibition zone at 20 uM after 24 hrs by Kirby -Baur disc diffusion method; type: functional; in short: as §2
Escherichia coli [15] = experiment: Antimicrobial activity against Escherichia coli ATCC 35218 after 24 hrs by broth micro serial dilution method; type: functional; details: ATCC 35218, 24 h; in short: as §3
Pseudomonas aeruginosa [16] = experiment: Antimicrobial activity against Pseudomonas aeruginosa ATCC 15499 assessed as diameter of inhibition zone at 40 uM after 24 hrs by Kirby -Baur disc diffusion method; type: functional; in short: as §2
Curvularia lunata [17] = experiment: Antifungal activity against Curvularia lunata MTCC 581 assessed as zone of inhibition at 80 uM after 48 hrs by disc diffusion method; type: functional; details: MTCC 581, 48 h, read-out: IZ; in short: as §1
Mus musculus = experiment: Antiinflammatory activity in mouse assessed as inhibition of carrageenan-induced increase in paw volume at 200 mg/kg, ip administered 1 hr prior to carrageenan challenge measured after 3 hrs relative to control; type: functional; details: route intraperitoneal
In short: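 Mice were fasted 2 h and placed in groups of five. Controls received saline i.p. Phenylbutazone was given at 100 mg/kg i.p., curcumin at 200 mg/kg i.p., and derivatives at 200 mg/kg. After 1 h, 0.1 mL of 1% carrageenan in saline was injected subplantar into the right hind paw. Paw volume was followed by plethysmometer for 3 h, and % inhibition was calculated as (Vc − Vt)/Vc × 100.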

Escherichia coli [18] = experiment: Antimicrobial activity against Escherichia coli ATCC 35218 assessed as diameter of inhibition zone at 20 uM after 24 hrs by Kirby -Baur disc diffusion method; type: functional; in short: as §2
Pseudomonas aeruginosa [19] = experiment: Antimicrobial activity against Pseudomonas aeruginosa ATCC 15499 after 24 hrs by broth micro serial dilution method; type: functional; details: ATCC 15499, 24 h; in short: as §3
Trichoderma viride [20] = experiment: Antifungal activity against Trichoderma viride MTCC 1107 assessed as zone of inhibition at 40 uM after 48 hrs by disc diffusion method; type: functional; in short: as §1
Bacillus cereus [21] = experiment: Antimicrobial activity against Bacillus cereus MTCC 7350 assessed as diameter of inhibition zone at 80 uM after 24 hrs by Kirby -Baur disc diffusion method; type: functional; details: MTCC 7350, 24 h, read-out: DIZ; in short: as §2
Aspergillus flavus [22] = experiment: Antifungal activity against Aspergillus flavus MTCC 1021 after 48 hrs; type: functional
Aspergillus niger [23] = experiment: Antifungal activity against Aspergillus niger MTCC 1108 after 48 hrs; type: functional
Trichoderma viride [24] = experiment: Antifungal activity against Trichoderma viride MTCC 1107 assessed as zone of inhibition at 20 uM after 48 hrs by disc diffusion method; type: functional; in short: as §1
Pseudomonas aeruginosa [25] = experiment: Antimicrobial activity against Pseudomonas aeruginosa ATCC 15499 assessed as diameter of inhibition zone at 80 uM after 24 hrs by Kirby -Baur disc diffusion method; type: functional; details: ATCC 15499, 24 h, read-out: DIZ; in short: as §2
Aspergillus niger [26] = experiment: Antifungal activity against Aspergillus niger MTCC 1108 assessed as zone of inhibition at 80 uM after 48 hrs by disc diffusion method; type: functional; in short: as §1
Bacillus cereus [27] = experiment: Antimicrobial activity against Bacillus cereus MTCC 7350 after 24 hrs by broth micro serial dilution method; type: functional; details: MTCC 7350, 24 h; in short: as §3
Staphylococcus aureus [28] = experiment: Antimicrobial activity against Staphylococcus aureus ATCC 11632 assessed as diameter of inhibition zone at 80 uM after 24 hrs by Kirby -Baur disc diffusion method; type: functional; in short: as §2

COc1cc(/C=C/C(=O)CC(=O)/C=C/c2ccc(O)c(OC)c2)ccc1O [CURCUMIN]
MIC (Trichoderma viride [1]): > 80 µM
zone of inhibition at 40 µM (Curvularia lunata [2]): 9 mm
diameter of the inhibition zone (DIZ) (Salmonella typhi [3]): inactive
diameter of the inhibition zone (DIZ) (Escherichia coli [4]): inactive
MIC (Staphylococcus aureus [5]): 80 µM (≈ 29.5 µg/mL)
inhibition zone (IZ) (Aspergillus flavus [6]): inactive
zone of inhibition at 80 µM (Trichoderma viride [7]): 9 mm
zone of inhibition at 40 µM (Salmonella typhi [8]): 9 mm
zone of inhibition at 80 µM (Salmonella typhi [9]): 11 mm
MIC (Curvularia lunata [10]): > 80 µM
MIC (Salmonella typhi [11]): > 80 µM
zone of inhibition at 80 µM (Escherichia coli [12]): 12 mm
inhibition zone (IZ) (Curvularia lunata [13]): inactive
diameter of the inhibition zone (DIZ) (Pseudomonas aeruginosa [14]): inactive
MIC (Escherichia coli [15]): > 80 µM
diameter of the inhibition zone (DIZ) (Pseudomonas aeruginosa [16]): inactive
zone of inhibition at 80 µM (Curvularia lunata [17]): 11 mm
inhibition in vivo at 200 mg/kg (Mus musculus): 12.9%
diameter of the inhibition zone (DIZ) (Escherichia coli [18]): inactive
MIC (Pseudomonas aeruginosa [19]): > 80 µM
inhibition zone (IZ) (Trichoderma viride [20]): inactive
zone of inhibition at 80 µM (Bacillus cereus [21]): 9 mm
MIC (Aspergillus flavus [22]): inactive
MIC (Aspergillus niger [23]): inactive
inhibition zone (IZ) (Trichoderma viride [24]): inactive
zone of inhibition at 80 µM (Pseudomonas aeruginosa [25]): 11 mm
inhibition zone (IZ) (Aspergillus niger [26]): inactive
MIC (Bacillus cereus [27]): > 80 µM
diameter of the inhibition zone (DIZ) (Staphylococcus aureus [28]): inactive
